V-ATPase pH – yeast V-ATPase proton transport regulation by pHLuorin. S. cerevisiae, pHLuorin cytosolic pH fluorescence. response, % at 10 µM. actives 0.37% (n = 350,000); in the data active = response mostly above about 7.3%, no sharp cut-off; inactive = mostly below about 5.4%; note: actives read high
MIN6 prolif – MIN6 beta-cell proliferation induction; MIN6 cells proliferation, ATPlite luminescence, 48 h; cells starved in 0.2% serum; 100% = growth in 10% serum; proliferation, % at 10 µM; actives 0.29% (n = 330,000);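 active = compounds whose signal lies at least 3.5 SD above the mean of all wells on their plate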
T cell HTS – T cell immune modulation candidate. actives 0.068% (n = 330,000). response (vesicle binding), % at 7 µM. 2C CD8+ T cell-vesicle binding, flow cytometry; hits give low values;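 active = response, share of CD8 T cells binding vesicles, and their 90th percentile fluorescence all below set limits, cut at about 80% in these data, passing the limit was not always enough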;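 note: values below 100% mean blocked vesicle binding to the CD8+ T cells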
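Incubation: binding step 1.5 h, 37 °C, antibody labelling 20 min, ice; system: murine 2C transgenic CD8+ T lymphocytes; technique: cytometric PE anti-B7-1 and Alexa647 anti-CD8 signals after 1% paraformaldehyde fixation; also added: QL9-charged Drosophila Ld/ICAM-1/B7-1 vesicles; control set: naked versus QL9-loaded vesicles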
KLK7 zymogen act – proKLK7 (human) activation, primary screen | P49862 | purified proKLK7, EDANS-DABCYL substrate fluorescence; 100% is mature enzyme control, 0% vehicle | activation, % at 7 µM | actives 0.9% (n = 370,000) | AID 652039;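 active = activation above the mean of all tested compounds plus 3 SD, computed per campaign excluding outliers beyond control limits, cut at about 13% in these data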
Target sequence (P49862 whole entry, looked up): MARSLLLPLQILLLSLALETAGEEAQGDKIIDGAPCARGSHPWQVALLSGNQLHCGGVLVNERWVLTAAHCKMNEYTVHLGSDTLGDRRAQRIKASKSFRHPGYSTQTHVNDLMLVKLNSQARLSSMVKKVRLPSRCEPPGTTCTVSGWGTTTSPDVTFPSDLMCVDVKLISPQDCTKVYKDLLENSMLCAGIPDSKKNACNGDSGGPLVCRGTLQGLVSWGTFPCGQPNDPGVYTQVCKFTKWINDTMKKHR
CR mimetic SO – caloric restriction mimetics inhibiting age-related superoxide in yeast | S. cerevisiae aged cells, superoxide DHE fluorescence; hits give low values | superoxide response (% of plate mean), % at 10 µM | actives 0.18% (n = 330,000);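 active = superoxide response under a set limit, about three screen SD below normal, cut at about 65% in these data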;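 note: yeast aged for seven days with compound at 30 °C before DHE staining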
Rce1 inh – blocks yeast Ras-converting enzyme | Q03530 | yeast membranes, quenched prenylated peptide cleavage fluorescence | actives 0.27% (n = 290,000) | calls only;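 active = fall in fluorescence gain of 50% or more versus controls, with final raw signal at or below 3038400; inconclusive = same 50% fall but final raw signal above 3038400; inactive = fall in fluorescence gain under 50%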
Target sequence (Q03530 whole entry, looked up): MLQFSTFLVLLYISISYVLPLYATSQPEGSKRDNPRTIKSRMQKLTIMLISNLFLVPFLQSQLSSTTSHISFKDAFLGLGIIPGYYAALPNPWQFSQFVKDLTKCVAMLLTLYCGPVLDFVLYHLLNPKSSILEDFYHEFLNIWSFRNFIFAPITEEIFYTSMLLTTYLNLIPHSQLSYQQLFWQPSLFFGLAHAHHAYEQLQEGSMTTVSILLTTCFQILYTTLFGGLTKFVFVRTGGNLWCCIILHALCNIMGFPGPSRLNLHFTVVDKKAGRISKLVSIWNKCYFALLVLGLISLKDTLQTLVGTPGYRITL
KLK7 act conf – confirmation of human kallikrein-7 zymogen activators. shares compounds with KLK7 zymogen act. purified proKLK7, EDANS-DABCYL substrate fluorescence; scaled: vehicle 0, mature enzyme 100. activation, % at 7 µM. actives 68% (n = 3,200). AID 686949;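 active = activation, as change over the incubation, above the mean of all tested compounds plus 3 SD, cut at about 13% in these data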
EDANS-DABCYL int – optically interferes with EDANS-DABCYL signal, flagging KLK7 hits. shares compounds with KLK7 zymogen act. EDANS-DABCYL substrate fluorescence interference, no enzyme, 4 h; solvent 0%, active enzyme control 100%. activation, % at 7 µM. actives 80% (n = 3,200). AID 686952;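 active = activation above the all-compound mean plus 3 SD, ignoring values outside control-based bounds, cut at about 4.8% in these data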;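 note: value is the 4 h activation minus the activation read at time zero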
K7 EDANS ctr – optically interferes with EDANS-DABCYL fluorescence, kallikrein-7 activator counter-screen | shares compounds with KLK7 zymogen act | actives 20% (n = 250) | EDANS-DABCYL peptide fluorescence interference, no enzyme | EC50, µM;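 active = compounds that raise the fluorescence signal in this interference counterscreen, with EC50 at or below 10 µM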;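 note: intact quenched peptide substrate alone read at 355 nm excitation and 520 nm emission; signal is fluorescence gain from T0 to T4 after four hours at room temperature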
A number is an active result; – = inactive; ? = inconclusive; · = not tested or not shown; + = active, no number. A selection: hits, their analogues and other compounds. The true share with any hit is near 1.9%.

SMILES | V-ATPase pH | MIN6 prolif | T cell HTS | KLK7 zymogen act | CR mimetic SO | Rce1 inh | KLK7 act conf | EDANS-DABCYL int | others
CC(C)=CCOc1ccc2ccc(=O)oc2c1 | – | – | – | – | – | – | · | ·
CC1(C(=O)Nc2ccc3c(c2)OCCO3)CSCC(=O)N1C1CC1 (stereo unspecified) | · | · | · | – | · | · | · | ·
O=C(C1=C(O)C(=O)N(Cc2cccnc2)C1c1ccccn1)c1cccs1 (stereo unspecified) | – | – | – | – | – | – | · | ·
CC(=O)N1CC2(NC(=O)c3ccccc3N2)c2ccccc21 (stereo unspecified) | – | – | – | 19.1 | – | – | 16.6 | 18.1
O=c1oc2c(CN3CCOCC3)c(O)c(Cl)cc2c2c1CCC2 | – | · | · | 122 | · | · | 81 | 78
CCOC(=O)c1[nH]c2cc(OC)c(OC)cc2c1N | – | – | – | 13 | – | – | 30 | 31
C[C@H](O)[C@@H]1CN2CCc3c([nH]c4ccccc34)[C@@H]2C[C@@H]1N(C)C(=S)NCCc1ccccc1 | · | · | · | 39 | · | · | – | –
O=C(COC(=O)/C=C/c1ccccc1)NCC1CCCO1 (stereo unspecified) | – | – | – | – | – | – | · | ·
CC(=O)Nc1cccc(NC(=O)c2ccccc2OCc2c(C)noc2C)c1 | – | – | – | – | – | – | · | ·
O=C(OC1CCOC1=O)c1cc(-c2cccs2)nc2ccccc12 (stereo unspecified) | – | – | – | 275.0 | – | – | 139.4 | 189.3
CC1=C(C(=O)Nc2ccccn2)C(c2cccnc2)n2nnnc2N1 (stereo unspecified) | – | – | · | 21 | – | – | – | 5.8
Cc1cc(C)n(CC(=O)n2nc(C)cc2C)n1 | – | – | – | – | – | – | · | ·
Cc1ccc(C)n1-c1nccc(-c2cccs2)n1 | – | – | – | 52.2 | – | – | 111.2 | 136.1
O=C1NC[C@H](Cc2ccccc2)N(C[C@@H]2CCCN2C[C@H](Cc2ccc(O)cc2)N2C[C@H](Cc3ccccc3)N(CCc3ccccc3)C(=O)C2=O)C1=O | · | · | · | – | · | · | · | ·
CCN1C(=O)c2cccc3c(S(=O)(=O)Nc4ccncc4)ccc1c23 | – | – | – | · | – | – | · | ·
Cc1ccc2nc(-c3ccc4c(c3)OCCO4)cc(C(=O)O)c2c1 | – | – | – | – | – | – | · | ·
CC1=C(C#N)C(C)C2=C(CC(C)(C)CC2=O)N1 (stereo unspecified) | – | – | – | 16.2 | – | – | 39.2 | 40.4
CC(C)CNc1cccc2c1S(=O)(=O)N[C@@H](Cc1ccccc1)CO2 | · | · | · | – | · | · | · | ·
Cc1cccc(-[n+]2c(C)cc(C)c3c(=O)[nH]c(=O)[nH]c32)c1 | – | – | – | 29.4 | – | ? | 42.2 | 53.2
Cc1cc(=O)oc2c3c(cc(OCC(=O)NCC(=O)O)c12)OC(C)(C)CC3 | – | – | – | 43 | – | ? | 66 | 79
Nc1cccc(-c2nc3ccc(N)cc3s2)c1 | – | – | – | 82 | – | – | 57 | 75
CC1Nc2nc(N(C)C)[nH]c(=O)c2NC1C (stereo unspecified) | – | · | – | 19 | – | · | – | 18
CN(C)C(=O)N(CCCN1CCOCC1)Cc1cccc2ccccc12 | – | – | – | – | – | – | · | ·
COc1ccc(-c2cc(=O)c3ccccc3[nH]2)cc1 | – | – | – | – | – | – | · | ·
S=C1NC[C@H](Cc2ccccc2)N1CC1CCN(CCCC2CCCCC2)CC1 | · | · | · | – | · | · | · | ·
SMILES | V-ATPase pH | MIN6 prolif | T cell HTS | KLK7 zymogen act | CR mimetic SO | Rce1 inh | KLK7 act conf | EDANS-DABCYL int | others
COc1ccc2nc(NC(=O)c3cccs3)sc2c1 | – | – | – | 25 | – | – | – | –
O=C(O)c1cc(-c2cccs2)nc2cc3c(cc12)OCCO3 | – | – | – | 30.4 | – | – | 42.0 | 50.0
Cn1c(-c2cc3ccc(OC(=O)C(C)(C)C)cc3oc2=O)nc2ccccc21 | – | – | – | 34 | – | – | 62 | 60
N#Cc1ccc2c(c1)nnn2-c1ccccc1 | – | – | – | – | – | – | · | ·
CCOC(=O)CC(=O)CSc1nc(CC)c(C)cc1C#N | – | – | – | – | – | – | · | ·
CCCn1c(-c2ccc[nH]c2=O)nc2ccccc21 | – | – | – | – | – | – | · | ·
c1ccc2c(c1)NC1(CCCC1)n1c-2nc2ccccc21 | – | – | – | 82 | – | · | 61 | 66
CCCCOCC1CN(Cc2ccccc2OC)S(=O)(=O)c2cc(Cl)ccc2O1 (stereo unspecified) | · | · | · | – | · | · | · | ·
O=C1COc2ccc(C(=O)COC(=O)/C=C/c3ccc(Br)o3)cc2N1 | – | – | – | – | – | – | · | ·
CCN(CC)Cc1c(O)ccc2c(=O)c(-c3ccccc3)coc12 | – | – | – | 26.1 | – | – | 23.0 | 30.6
O=S1(=O)C[C@@H](N2CCC[C@@H]2CO)[C@H](COCc2ccccc2)N1 | · | · | · | – | · | · | · | ·
CC(=O)Nc1ccc2nc(NC(=O)c3cccs3)sc2c1 | – | – | – | – | – | – | · | ·
N#Cc1cccn1-c1nccc(-c2cccs2)n1 | – | – | – | – | – | – | · | ·
CN(Cc1ccccc1F)Cc1cc(=O)oc2cc(O)c(Cl)cc12 | – | – | – | 60 | – | – | 68 | 61
COc1ccc(C(=O)Oc2ccc3ccc(=O)oc3c2)cc1OC | – | – | – | 14 | – | – | 197 | 193
CCN1CCN(c2ccc(N3CCN(C(=O)c4ccc(Br)o4)CC3)nn2)CC1 | – | – | – | 19 | – | – | – | 4.4
CCOc1ccc(S(=O)(=O)N2CCC(C(=O)NCc3cccnc3)CC2)cc1 | – | – | – | – | – | – | · | ·
COc1cccc(NC(=O)CCC(=O)Nc2cc(OC)c(NC(=O)c3cccs3)cc2OC)c1 | – | – | · | – | · | – | · | ·
COc1cccc(N2CC(=O)N(NC(=O)CSc3nc(C)cc(C)c3C#N)CC2=O)c1 | – | – | – | 71.0 | – | – | 42.4 | 45.2
CCOc1ccccc1C(=O)N/N=C/c1coc2ccc(C)cc2c1=O | – | – | – | 24 | – | – | 58 | 54
CCNC(=O)C1(C)CCCN(C(=O)c2csc3ccccc23)C1 (stereo unspecified) | · | · | · | – | · | · | · | ·
Cc1ccc(C)n1-c1nccc(-c2ccco2)n1 | – | – | – | 81.2 | – | – | 112.6 | 126.9
